Assay outcomes from PubChem.
TCR CD3 inh: human TCR-CD3 binding inhibition; TAMRA-labeled TCR probe fluorescence, biochemical; inhibition, % at 9.4 µM; actives 0.37% (n = 360,000); in the data active means inhibition above about 19%;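 further: recombinant mutant TCR 2C K166C tagged with TAMRA read by polarization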
SIAE primary: human SIAE inhibition, primary screen | Q9HAT2 | SIAE FP-Rh probe binding, fluorescence polarization | inhibition, % at 9.66 µM | actives 0.69% (n = 370,000) | AID 1053197;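 active means inhibition above a cutoff: mean of compounds within the control limits plus 3 SD of those, cut at about 17% in these data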
Apaf-1 inh: blocks human Apaf-1 apoptosome activity. inhibition, % at 20 µM. reconstituted apoptosome caspase-3 activity, DEVD-Rh110 fluorescence. O14727. AID 489030. actives 0.71% (n = 330,000); active means inhibition of at least 40% at 20 µM
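Material: reconstituted apoptosome with Apaf-1, cytochrome c, caspase-9, procaspase-3, dATP; medium: pH 7.5 Hepes buffer with CHAPS, BSA, DTT; also added: cytochrome c and DEVD-Rh110 substrate; timing: 30 min plus 50 min, RT; signal: Rh110 fluorescence intensity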
GSTO1 counter: blocks human GSTO1 in RBBP9 counter-screen | P78417 | recombinant GSTO1, activity-based probe fluorescence polarization | inhibition, % at 5.96 µM | actives 1.1% (n = 300,000) | AID 1974;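 active means inhibition above the campaign mean inhibition plus 3 SD, cut at about 35% in these data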
Target sequence (P78417 whole entry, looked up): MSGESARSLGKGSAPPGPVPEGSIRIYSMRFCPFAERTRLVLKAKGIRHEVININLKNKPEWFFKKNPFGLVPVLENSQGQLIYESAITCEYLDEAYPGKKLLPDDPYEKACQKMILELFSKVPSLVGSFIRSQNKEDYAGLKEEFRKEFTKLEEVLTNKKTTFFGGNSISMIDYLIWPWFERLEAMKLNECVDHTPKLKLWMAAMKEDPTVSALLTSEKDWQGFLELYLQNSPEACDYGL
PAD4 FP inh: blocks human protein arginine deiminase 4 | Q9UM07 | recombinant PAD4, RCA probe fluorescence polarization | inhibition, % at 6.36 µM | actives 0.41% (n = 330,000);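 active means percent inhibition above a cutoff equal to the mean of all tested compounds plus 3 SD, cut at about 15% in these data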
TDP2 inh: blocks human TDP2 phosphodiesterase activity; inhibition, % at 12.8 µM; AID 720702; recombinant TDP2, T5PNP hydrolysis, p-nitrophenol absorbance 415 nm; actives 0.34% (n = 370,000);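 active means inhibition above the mean of all tested compounds plus 3 SD, set per campaign, cut at about 25% in these data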
Target sequence (O95551 whole entry, looked up): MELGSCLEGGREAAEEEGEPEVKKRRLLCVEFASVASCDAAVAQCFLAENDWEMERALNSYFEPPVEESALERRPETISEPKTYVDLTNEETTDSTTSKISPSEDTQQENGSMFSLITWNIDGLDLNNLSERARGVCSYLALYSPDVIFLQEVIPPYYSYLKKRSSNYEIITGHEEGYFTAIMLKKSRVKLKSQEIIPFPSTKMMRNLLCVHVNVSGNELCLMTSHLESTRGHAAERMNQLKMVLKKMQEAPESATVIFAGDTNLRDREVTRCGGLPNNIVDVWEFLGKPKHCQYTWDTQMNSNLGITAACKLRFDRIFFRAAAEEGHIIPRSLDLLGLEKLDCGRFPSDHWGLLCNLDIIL
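System – recombinant human TDP2 · Amount – 120 nM TDP2 per well · Buffer or medium – Mg2+-containing Tris-HCl buffer, pH 7.5 · Reagent – T5PNP substrate, 5 mM · Dosing – 12.8 µM single point, 1% DMSO · Incubation – 2 h at 37 °C · Measured by – epi absorbance · Read-out basis – percent inhibition · Benchmarks – high control without enzyme, low control DMSO plus TDP2 · Repeats – singlicate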
TDP2 confirm: confirmation of human TDP2 inhibitors | shares compounds with TDP2 inh | recombinant human TDP2, absorbance read-out | inhibition, % at 12.8 µM | actives 22% (n = 1,100) | AID 743263; in the data active means inhibition above about 25%
Each line names hits and unclear results; the compound was inactive in the other large screens (follow-up assays come after a bar, where shown). The list is not random: actives were taken first. Their share in the collection is about 2.4%.

CCCCn1c(N)c(N(CC(C)C)C(=O)c2cccc(OCc3ccccc3)c2)c(=O)[nH]c1=O	TDP2 inh 25 | TDP2 confirm inactive
O=C(O)[C@H](Cc1ccccc1)NC(=O)[C@H]1O[C@@H](n2ccc(=O)[nH]c2=O)[C@H](O)[C@@H]1O	none (no result: Apaf-1 inh, GSTO1 counter, PAD4 FP inh)
O=C(CNC(=O)c1ccc([N+](=O)[O-])cc1)N/N=C/c1c[nH]c2ccccc12	TDP2 inh 27 | TDP2 confirm inactive
Cc1[nH]n(-c2ccccc2)c(=O)c1/C=N/N(c1ccccc1)c1ccccc1	TDP2 inh 40 | TDP2 confirm inactive
CN(CCCC(=O)Nc1ccc(OC(F)F)cc1)S(=O)(=O)c1ccc(F)cc1	TDP2 inh 28 | TDP2 confirm inactive
Cc1[nH]n(-c2ccccc2)c(=O)c1S(=O)(=O)c1ccccc1	TDP2 inh 49 | TDP2 confirm inactive
CCOc1ccc(C(=O)NCC(=O)OCc2cc(C(C)=O)ccc2OC)cc1	none
COC(=O)CCC(=O)OC1(C)C(=O)C=C2C=C(C3CC3)N(C3CCCCC3)C=C2C1=O (stereo not given)	Apaf-1 inh 62, TDP2 inh 29 | TDP2 confirm inactive
CCOc1cc(/C=N/Nc2nnc(C)n2N)ccc1OC(C)=O	TDP2 inh 43 (no result: GSTO1 counter, PAD4 FP inh) | TDP2 confirm inactive
O=C(NN=Cc1c(O)ccc2ccccc12)c1ccncc1	none (no result: Apaf-1 inh, GSTO1 counter, PAD4 FP inh)
CCCCCN(C(=O)CCC(=O)OCC(=O)NCc1cccc(OC)c1)c1c(N)n(CCCC)c(=O)[nH]c1=O	TDP2 inh 75 | TDP2 confirm inactive
CCN(CC)S(=O)(=O)c1ccc(NCc2ccccc2)nc1	none
CCCCC1=CC2=C(c3ccco3)C(=O)C(C)(OC(=O)c3ccc(OC)cc3)C(=O)C2=CN1CCOC (stereo not given)	none
COc1cc(CNCc2ccc(Br)cc2)cc(OC)c1	TDP2 inh 25 | TDP2 confirm inactive
COc1ccc(OCCOc2ccc(S(=O)(=O)N3CCCC3)cc2C(N)=O)cc1	none (no result: GSTO1 counter)
CCCC(=O)Nc1cc(OC)c(NC(=S)Nc2ccc(CC)cc2)cc1OC	TDP2 inh 26 (no result: Apaf-1 inh, GSTO1 counter, PAD4 FP inh) | TDP2 confirm inactive
COc1ccc(/C=N/NC(=O)c2ccc(F)cc2)cc1CN1CCc2cc(OC)c(OC)cc2C1C (stereo not given)	none
COCN(C#N)c1nc(N(C)C)nc(N(C)C)n1	TDP2 inh 29 | TDP2 confirm inactive
Oc1ccc(C2=NNC(c3ccc(O)cc3)=NN2)cc1	TDP2 inh 28 | TDP2 confirm inactive
CC(C)c1ccc(S(=O)(=O)N2CCN(C(=O)CN3C(=O)NC4(CCCCC4)C3=O)CC2)cc1	none
O=C(Nc1c(-c2ccccc2)[nH][nH]c1=O)c1cccc(C(F)(F)F)c1	TDP2 inh 26 (no result: Apaf-1 inh, GSTO1 counter, PAD4 FP inh) | TDP2 confirm inactive
COc1ccc(C(=O)Nc2ccc(N3CCOCC3)cc2)cc1S(=O)(=O)N1CCCC1	none (no result: GSTO1 counter, PAD4 FP inh)
CCc1cccc(NC(=O)CCCn2nc(CC)n3c(cc4occc43)c2=O)c1	none
COC(=O)CCC(=O)OC1(C)C(=O)C=C2C=C(C3CC3)N(Cc3ccccc3)C=C2C1=O (stereo not given)	Apaf-1 inh 42, TDP2 inh 26 | TDP2 confirm inactive
NC(=O)C1CCCN(C(=O)CCCNC(=O)c2ccc(Cl)cc2)C1 (stereo not given)	TDP2 inh 30 | TDP2 confirm inactive
O=C(CN1C(=O)CCS(=O)(=O)c2ccccc21)NCCc1ccccc1	TDP2 inh 26 | TDP2 confirm inactive
Cn1ccc2c(N3CCOCC3)cc3c(c21)C1CCC3O1 (stereo not given)	none (no result: Apaf-1 inh, GSTO1 counter, PAD4 FP inh)
O=C(Nc1c(-c2ccc3c(c2)OCO3)[nH][nH]c1=O)c1ccc2c(c1)OCO2	TDP2 inh 48 (no result: Apaf-1 inh, GSTO1 counter, PAD4 FP inh) | TDP2 confirm 67
Cc1[nH]n(-c2ccccc2)c(=O)c1/C=N/c1nn[nH]n1	TDP2 inh 27 | TDP2 confirm inactive
Cc1ccc(-c2cc(-c3n[nH]c(=S)o3)c3ccccc3n2)cc1	none (no result: Apaf-1 inh)
CN(C)c1cccc(CNC(=O)c2csc([C@@H]3O[C@H](CO)[C@@H](O)[C@H]3O)n2)c1	none (no result: Apaf-1 inh, GSTO1 counter, PAD4 FP inh)
CC(=O)Nc1ccc(S(=O)(=O)Nc2ccc(N3CCOCC3)cc2)cc1	none
COC(=O)C1=CN(Cc2ccccc2)C=C(C(=O)OC)C1c1ccc(OC)c(OC)c1	TDP2 inh 26 | TDP2 confirm inactive
CC1CCN(C2CCN(C(=O)c3ccccc3F)CC2)CC1	TDP2 inh 28 | TDP2 confirm inactive
CC1=C(C)CC(C(=O)NCc2ccccc2F)C(C(=O)O)C1 (stereo not given)	TDP2 inh 25 | TDP2 confirm inactive
CC(=O)Oc1c(/C=C(\C#N)C(N)=O)[nH]c2ccccc12	TDP2 inh 32 (no result: Apaf-1 inh, GSTO1 counter, PAD4 FP inh) | TDP2 confirm inactive
CC1=CC(C)(C)Nc2ccc(C)cc21	none
O=C(O)[C@@H]1CCCN1C(=O)CCc1c[nH]c2ccccc12	TDP2 inh 25 | TDP2 confirm inactive
COc1ccc(C(O)c2nccc3cc(OC)c(OC)cc23)cc1OC (stereo not given)	TDP2 inh 34 | TDP2 confirm inactive
OCC1(CCOc2ccccc2)CCN(Cc2ccncc2)CC1	none
Clc1ccc(CSc2nccn2Cc2ccccc2)cc1	none
CC(C(=O)NC1C=CS(=O)(=O)C1)N1C(=O)/C(=C/c2cccc(Cl)c2)SC1=S (stereo not given)	TDP2 inh 27 | TDP2 confirm inactive
O=C(Nc1cccc2nsnc12)c1ccc(-c2ccc(Br)cc2)o1	TDP2 inh 25 | TDP2 confirm inactive
O=C1C2CC=CCC2C(=O)N1c1ccc(NCCc2ccccc2)c([N+](=O)[O-])c1 (stereo not given)	none
Cc1cc(C)c(C#N)c(N2CCN(c3ccc(F)cc3)CC2)n1	TDP2 inh 36 | TDP2 confirm inactive
CCCNC(=O)c1ccc2snnc2c1	none
COc1cc(N)c(Cl)cc1C(=O)OCC(=O)Nc1ccc(N2CCOCC2)cc1	none (no result: GSTO1 counter)
C[n+]1cccc2cccc([O-])c21	TDP2 inh 27 (no result: Apaf-1 inh, GSTO1 counter, PAD4 FP inh) | TDP2 confirm 28
O=C(Nc1c(-c2ccc(Cl)cc2)[nH][nH]c1=O)c1ccc(Br)cc1	TDP2 inh 38 (no result: Apaf-1 inh, GSTO1 counter, PAD4 FP inh) | TDP2 confirm inactive
COC(=O)c1ccccc1NC(=O)c1ccc2c(c1)OCCO2	none
O=C1c2ccccc2C2=Nc3ccccc3SC(c3ccc(Cl)cc3)C12 (stereo not given)	none
Cc1ccccc1C(=O)Nc1cccc(NC(=O)c2cccnc2)c1	TDP2 inh 25 | TDP2 confirm inactive
Cc1cc(C)c2c(=O)cc(C(F)F)oc2c1	none
Cc1cnc(C(=O)OCC(=O)c2ccc(-c3ccccc3)cc2)cn1	none
Fc1cccc(CCN2CCNC[C@@H]2c2ccccc2)c1	none (no result: GSTO1 counter)
O=C(Nc1c(-c2ccccc2)[nH][nH]c1=O)c1ccccc1	TDP2 inh 35 (no result: Apaf-1 inh, GSTO1 counter, PAD4 FP inh) | TDP2 confirm inactive
O=C(N/N=C/c1ccc(Br)cc1)c1cc[n+](Cc2ccccc2)cc1	none
c1cncc(CSc2nnc3ccc(-c4ccco4)nn23)c1	TDP2 inh 28 | TDP2 confirm inactive
